ChEMBL document CHEMBL3351247 (J Med Chem, 2014)

Biological target: Kappa-type opioid receptor (Homo sapiens, UniProt P41145)
Test: Agonist activity at human KOR expressed in CHO cells assessed as inhibition of forskolin-induced cAMP accumulation after 30 mins by luminescence assay
Type: functional, cell-based
Procedure, shortened: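 CHO cells stably expressing KOR or MOR, plated at 10 000 cells/well and incubated overnight at 37 °C. Compounds given as 10-point serial dilutions (1% DMSO final) with 20 μM forskolin final in HBSS/10 mM HEPES. Incubation 30 min at 37 °C, then detection reagents overnight at room temperature. HitHunter cAMP luminescence read-out; data normalized to vehicle and forskolin-only controls, nonlinear regression.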

Sequence of Kappa-type opioid receptor (P41145 whole entry): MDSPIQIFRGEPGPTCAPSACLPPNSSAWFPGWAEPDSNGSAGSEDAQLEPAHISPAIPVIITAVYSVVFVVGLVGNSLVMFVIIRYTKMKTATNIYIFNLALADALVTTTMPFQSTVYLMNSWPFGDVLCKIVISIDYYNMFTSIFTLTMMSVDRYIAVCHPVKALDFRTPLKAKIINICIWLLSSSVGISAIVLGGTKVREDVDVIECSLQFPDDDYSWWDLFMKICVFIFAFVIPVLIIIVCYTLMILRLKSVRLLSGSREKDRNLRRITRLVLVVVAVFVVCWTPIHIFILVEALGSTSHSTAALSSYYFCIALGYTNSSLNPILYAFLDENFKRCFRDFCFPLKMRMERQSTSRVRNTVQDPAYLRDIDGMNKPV

Row | Structure (SMILES) | EC50 | Emax
1 | COC(=O)[C@@H]1C[C@H](OC(C)=O)C(=O)[C@H]2[C@@]1(C)CC[C@H]1C(=O)O[C@H](c3ccoc3-c3cccc(OC)c3)C[C@]21C | 8.6 nM | 100%
2 | COC(=O)[C@@H]1C[C@H](OC(C)=O)C(=O)[C@H]2[C@@]1(C)CC[C@H]1C(=O)O[C@H](c3ccoc3-c3ccc4ccccc4c3)C[C@]21C | 25 nM | 100%
3 | COC(=O)[C@@H]1C[C@H](OC(C)=O)C(=O)[C@H]2[C@@]1(C)CC[C@H]1C(=O)O[C@H](c3ccoc3-c3ccsc3)C[C@]21C | 4.3 nM | 100%
4 | COC(=O)[C@@H]1C[C@H](OC(C)=O)C(=O)[C@H]2[C@@]1(C)CC[C@H]1C(=O)O[C@H](c3ccoc3CO)C[C@]21C | 3.3 nM | 100%
5 | COC(=O)[C@@H]1C[C@H](OC(C)=O)C(=O)[C@H]2[C@@]1(C)CC[C@H]1C(=O)O[C@H](c3ccoc3/C=C/c3ccccc3)C[C@]21C | 20 nM | 100%
6 | COC(=O)[C@@H]1C[C@H](OC(C)=O)C(=O)[C@H]2[C@@]1(C)CC[C@H]1C(=O)O[C@H](c3ccoc3C#Cc3ccccc3OC)C[C@]21C | 6100 nM | 100%
7 | COC(=O)[C@@H]1C[C@H](OC(C)=O)C(=O)[C@H]2[C@@]1(C)CC[C@H]1C(=O)O[C@H](c3ccoc3C#CCCCO)C[C@]21C | 890 nM | 100%
8 | COC(=O)[C@@H]1C[C@H](OC(C)=O)C(=O)[C@H]2[C@@]1(C)CC[C@H]1C(=O)O[C@H](c3ccoc3-c3ccc([N+](=O)[O-])cc3)C[C@]21C | 170 nM | 100%
9 | COC(=O)[C@@H]1C[C@H](OC(C)=O)C(=O)[C@H]2[C@@]1(C)CC[C@H]1C(=O)O[C@H](c3ccoc3-c3ccccc3[N+](=O)[O-])C[C@]21C | 360 nM | 100%
10 | COC(=O)[C@@H]1C[C@H](OC(C)=O)C(=O)[C@H]2[C@@]1(C)CC[C@H]1C(=O)O[C@H](c3ccoc3-c3ccccc3OC)C[C@]21C | 10 nM | 100%
11 | COC(=O)[C@@H]1C[C@H](OC(C)=O)C(=O)[C@H]2[C@@]1(C)CC[C@H]1C(=O)O[C@H](c3ccoc3-c3ccccc3F)C[C@]21C | 1.2 nM | 100%
12 | COC(=O)[C@@H]1C[C@H](OC(C)=O)C(=O)[C@H]2[C@@]1(C)CC[C@H]1C(=O)O[C@H](c3ccoc3-c3cccc4ccccc34)C[C@]21C | 37 nM | 100%
13 | COC(=O)[C@@H]1C[C@H](OC(C)=O)C(=O)[C@H]2[C@@]1(C)CC[C@H]1C(=O)O[C@H](c3ccoc3-c3ccco3)C[C@]21C | 6.7 nM | 100%
14 | CCCC#Cc1occc1[C@@H]1C[C@]2(C)[C@H]3C(=O)[C@@H](OC(C)=O)C[C@@H](C(=O)OC)[C@]3(C)CC[C@H]2C(=O)O1 | 9250 nM | 100%
15 | COC(=O)[C@@H]1C[C@H](OC(C)=O)C(=O)[C@H]2[C@@]1(C)CC[C@H]1C(=O)O[C@H](c3ccoc3-c3cccc(C)c3)C[C@]21C | 3.4 nM | 100%
16 | COC(=O)[C@@H]1C[C@H](OC(C)=O)C(=O)[C@H]2[C@@]1(C)CC[C@H]1C(=O)O[C@H](c3ccoc3-c3ccccc3N)C[C@]21C | 430 nM | 100%
17 | COC(=O)[C@@H]1C[C@H](OC(C)=O)C(=O)[C@H]2[C@@]1(C)CC[C@H]1C(=O)O[C@H](c3ccoc3C3CC3)C[C@]21C | 1 nM | 100%
18 | COC(=O)[C@@H]1C[C@H](OC(C)=O)C(=O)[C@H]2[C@@]1(C)CC[C@H]1C(=O)O[C@H](c3ccoc3-c3ccoc3)C[C@]21C | 6.5 nM | 100%
19 | CC#Cc1occc1[C@@H]1C[C@]2(C)[C@H]3C(=O)[C@@H](OC(C)=O)C[C@@H](C(=O)OC)[C@]3(C)CC[C@H]2C(=O)O1 | 26 nM | 100%
20 | COC(=O)[C@@H]1C[C@H](OC(C)=O)C(=O)[C@H]2[C@@]1(C)CC[C@H]1C(=O)O[C@H](c3ccoc3-c3cccc(F)c3)C[C@]21C | 12 nM | 100%
21 | COC(=O)[C@@H]1C[C@H](OC(C)=O)C(=O)[C@H]2[C@@]1(C)CC[C@H]1C(=O)O[C@H](c3ccoc3C#N)C[C@]21C | 9.4 nM | 100%

Row | Structure (SMILES) | EC50 | Emax
22 | C=Cc1occc1[C@@H]1C[C@]2(C)[C@H]3C(=O)[C@@H](OC(C)=O)C[C@@H](C(=O)OC)[C@]3(C)CC[C@H]2C(=O)O1 | 0.96 nM | 100%
23 | COC(=O)[C@@H]1C[C@H](OC(C)=O)C(=O)[C@H]2[C@@]1(C)CC[C@H]1C(=O)O[C@H](c3ccoc3-c3ccc(N)cc3)C[C@]21C | 620 nM | 65%
24 | COC(=O)[C@@H]1C[C@H](OC(C)=O)C(=O)[C@H]2[C@@]1(C)CC[C@H]1C(=O)O[C@H](c3ccoc3-c3cccc([N+](=O)[O-])c3)C[C@]21C | 450 nM | 100%
25 | COC(=O)[C@@H]1C[C@H](OC(C)=O)C(=O)[C@H]2[C@@]1(C)CC[C@H]1C(=O)O[C@H](c3ccoc3-c3ccc(F)cc3)C[C@]21C | 54 nM | 100%
26 | COC(=O)[C@@H]1C[C@H](OC(C)=O)C(=O)[C@H]2[C@@]1(C)CC[C@H]1C(=O)O[C@H](c3cc(C)oc3C)C[C@]21C | 250 nM | 100%
27 | COC(=O)[C@@H]1C[C@H](OC(C)=O)C(=O)[C@H]2[C@@]1(C)CC[C@H]1C(=O)O[C@H](c3ccoc3-c3ccc(C)cc3)C[C@]21C | 2.3 nM | 100%
28 | COC(=O)[C@@H]1C[C@H](OC(C)=O)C(=O)[C@H]2[C@@]1(C)CC[C@H]1C(=O)O[C@H](c3ccoc3-c3ccccc3)C[C@]21C | 1.3 nM | 100%
29 | COC(=O)[C@@H]1C[C@H](OC(C)=O)C(=O)[C@H]2[C@@]1(C)CC[C@H]1C(=O)O[C@H](c3ccoc3-c3cccc(C(F)(F)F)c3)C[C@]21C | 27 nM | 100%
30 | COC(=O)[C@@H]1C[C@H](OC(C)=O)C(=O)[C@H]2[C@@]1(C)CC[C@H]1C(=O)O[C@H](c3ccoc3-c3ccc(OC)cc3)C[C@]21C | 16 nM | 100%
31 | COC(=O)[C@@H]1C[C@H](OC(C)=O)C(=O)[C@H]2[C@@]1(C)CC[C@H]1C(=O)O[C@H](c3ccoc3-c3ccccc3C(F)(F)F)C[C@]21C | 8.4 nM | 100%
32 | CCc1occc1[C@@H]1C[C@]2(C)[C@H]3C(=O)[C@@H](OC(C)=O)C[C@@H](C(=O)OC)[C@]3(C)CC[C@H]2C(=O)O1 | 2.9 nM | 100%
33 | COC(=O)[C@@H]1C[C@H](OC(C)=O)C(=O)[C@H]2[C@@]1(C)CC[C@H]1C(=O)O[C@H](c3ccoc3-c3ccc(C(F)(F)F)cc3)C[C@]21C | 1020 nM | 100%
34 | COC(=O)[C@@H]1C[C@H](OC(C)=O)C(=O)[C@H]2[C@@]1(C)CC[C@H]1C(=O)O[C@H](c3ccoc3C#Cc3ccccc3)C[C@]21C | 100 nM | 100%
35 | COC(=O)[C@@H]1C[C@H](OC(C)=O)C(=O)[C@H]2[C@@]1(C)CC[C@H]1C(=O)O[C@H](c3ccoc3C(F)(F)F)C[C@]21C | 31 nM | 100%
36 | COC(=O)[C@@H]1C[C@H](OC(C)=O)C(=O)[C@H]2[C@@]1(C)CC[C@H]1C(=O)O[C@H](c3cc(Br)oc3Br)C[C@]21C | 240 nM | 100%
37 | COC(=O)[C@@H]1C[C@H](OC(C)=O)C(=O)[C@H]2[C@@]1(C)CC[C@H]1C(=O)O[C@H](c3ccoc3-c3ccccc3C)C[C@]21C | 5.4 nM | 100%
38 | COC(=O)[C@@H]1C[C@H](OC(C)=O)C(=O)[C@H]2[C@@]1(C)CC[C@H]1C(=O)O[C@H](c3coc(C(F)(F)F)c3)C[C@]21C | 3.1 nM | 100%
39 | COC(=O)[C@@H]1C[C@H](OC(C)=O)C(=O)[C@H]2[C@@]1(C)CC[C@H]1C(=O)O[C@H](c3ccoc3CCc3ccccc3)C[C@]21C | 38 nM | 100%
40 | COC(=O)[C@@H]1C[C@H](OC(C)=O)C(=O)[C@H]2[C@@]1(C)CC[C@H]1C(=O)O[C@H](c3ccoc3C=O)C[C@]21C | 7.3 nM | 100%
41 | COC(=O)[C@@H]1C[C@H](OC(C)=O)C(=O)[C@H]2[C@@]1(C)CC[C@H]1C(=O)O[C@H](c3ccoc3C#Cc3ccccc3C(F)(F)F)C[C@]21C | 430 nM | 100%
42 | COC(=O)[C@@H]1C[C@H](OC(C)=O)C(=O)[C@H]2[C@@]1(C)CC[C@H]1C(=O)O[C@H](c3ccoc3-c3cccc(N)c3)C[C@]21C | 630 nM | 100%
